Data taken from ChEMBL document CHEMBL3124841, “Discovery of vinyl sulfones as a novel class of neuroprotective agents toward Parkinson's disease therapy” (J Med Chem, 2014).
Calls of active or inactive are those of the source. No cut-off for these calls is given here.

Experiments:
[1] = target: T1, Nuclear factor erythroid 2-related factor 2 (Mus musculus) (UniProt Q60795); assay: Induction of Nrf2-dependent HO1 gene expression in mouse CATH.a cells at 1 to 10 uM after 6 hrs by RT-PCR analysis relative to control; format: cell-based
T1 sequence (whole entry): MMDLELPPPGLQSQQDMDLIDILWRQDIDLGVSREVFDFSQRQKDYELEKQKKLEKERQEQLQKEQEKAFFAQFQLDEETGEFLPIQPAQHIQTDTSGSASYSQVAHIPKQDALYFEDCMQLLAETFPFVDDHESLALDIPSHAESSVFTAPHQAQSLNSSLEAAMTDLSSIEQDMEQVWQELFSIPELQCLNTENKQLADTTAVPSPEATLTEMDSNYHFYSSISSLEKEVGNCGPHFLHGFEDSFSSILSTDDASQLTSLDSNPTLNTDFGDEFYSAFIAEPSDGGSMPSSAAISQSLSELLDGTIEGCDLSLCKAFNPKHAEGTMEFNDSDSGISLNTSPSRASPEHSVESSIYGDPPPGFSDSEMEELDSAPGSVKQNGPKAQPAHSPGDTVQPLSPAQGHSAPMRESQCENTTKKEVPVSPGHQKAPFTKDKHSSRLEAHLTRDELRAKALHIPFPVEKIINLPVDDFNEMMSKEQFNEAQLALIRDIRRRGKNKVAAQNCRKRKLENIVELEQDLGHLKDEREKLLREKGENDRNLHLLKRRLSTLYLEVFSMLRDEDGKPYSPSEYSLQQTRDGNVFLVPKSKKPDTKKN
How it was run: (§1)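 CATH.a cells grown in RPMI 1640 with 8% horse serum and 4% FBS, exposed to graded concentrations for 6 h. mRNA analysed by RT-PCR with gene-specific primers, products run on 1% agarose gel, band densitometry normalized to GAPDH. At least duplicate cultures; fold induction versus untreated control ± SEM.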

[2] = target: T1, Nuclear factor erythroid 2-related factor 2 (Mus musculus); assay: Activation of Nrf2 in mouse CATH.a cells assessed as increase in total Nrf2 protein level after 24 hrs by western blot analysis; format: cell-based
How it was run: (§2)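 CATH.a cells (RPMI 1640, 8% horse serum, 4% FBS, 37 °C, 5% CO2) exposed to various concentrations for 24 h. Whole-cell lysate in RIPA buffer with protease inhibitors, 10% SDS-PAGE, Nrf2 immunoblot, chemiluminescence, densitometry normalized to β-actin. At least duplicate cultures, averaged, fold of untreated control ± SEM.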

Mus musculus [3] = species: Mus musculus; assay: Neuroprotection against BH4-induced mouse CATH.a cell death assessed as cell viability at >0.1 uM treated for 20 hrs prior to BH4 challenge for 24 hrs by LDH activity assay; format: functional
How it was run: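 CATH.a cells at 2.4 × 10⁴/well given graded concentrations for 20 h, then 200 μM BH4 for an additional 24 h. Medium LDH activity from NADH oxidation with pyruvate, pH 7.4, read at 340 nm over 5 min. At least duplicate cultures, % untreated control ± SEM, compared against BH4-treated group.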

[4] = Cytotoxicity against mouse CATH.a cells assessed as cell viability at 0.1 to 2 uM after 72 hrs by LDH activity assay; format: cell-based
How it was run: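 Seeded at 2.4 × 10⁴ CATH.a cells/well and exposed to the agent alone for 72 h. LDH in culture medium measured with 0.26 mM NADH, 2.87 mM pyruvate in 100 mM potassium phosphate pH 7.4; absorbance at 340 nm followed 5 min at 2 s intervals, room temperature. Duplicate cultures minimum; % untreated control ± SEM.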

[5] = target: T1, Nuclear factor erythroid 2-related factor 2 (Mus musculus); assay: Induction of Nrf2-dependent HO1 protein level in mouse BV-2 cells at 20 uM after 24 hrs by sandwich ELISA; format: cell-based
How it was run: (§3)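 Murine BV-2 microglia in DMEM/10% FBS, 2.0 × 10⁴ cells per well, treated at 20 μM for 24 h in triplicate. Lysates in NP-40 Tris buffer (pH 8.0) diluted tenfold; HO-1 measured by sandwich ELISA with HRP-streptavidin and Amplex Red fluorescence (ex 530/em 590 nm). Expressed as % of 0.04% DMSO vehicle control ± SEM; sulforaphane 5 μM as reference.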

Mus musculus [6] = species: Mus musculus; assay: Neuroprotection against BH4-induced mouse CATH.a cell death assessed as cell viability at >0.1 uM treated for 20 hrs prior to BH4 challenge for 24 hrs by ATP assay; format: functional
How it was run: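 CATH.a cells (2.4 × 10⁴/well) pretreated with graded concentrations for 20 h, then challenged with 200 μM BH4 for a further 24 h. Viability as cellular ATP by CellTiter-Glo luminescence. At least duplicate cultures, percent of untreated control ± SEM, compared with BH4-treated cells.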

[7] = target: T1, Nuclear factor erythroid 2-related factor 2 (Mus musculus); assay: Induction of Nrf2 nuclear translocation in mouse CATH.a cells after 3 hrs by western blot analysis; format: cell-based
How it was run: (§4)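 Mouse DAergic CATH.a cells treated at various concentrations for 3 h. Nuclei isolated by hypotonic HEPES buffer/NP-40 lysis, then nuclear proteins extracted in 400 mM NaCl HEPES buffer. Nrf2 Western blot with lamin B as nuclear marker, chemiluminescent detection, densitometry. At least duplicate cultures, expressed as fold induction over untreated control ± SEM.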

[8] = target: T1, Nuclear factor erythroid 2-related factor 2 (Mus musculus); assay: Induction of Nrf2-dependent HO1 gene expression in mouse CATH.a cells at 0.1 uM after 6 hrs by RT-PCR analysis; format: cell-based; how it was run: as §1
[9] = target: T1, Nuclear factor erythroid 2-related factor 2 (Mus musculus); assay: Induction of Nrf2-dependent GCLC gene expression in mouse CATH.a cells at 2 uM after 6 hrs by RT-PCR analysis relative to control; format: cell-based; how it was run: as §1
[10] = target: T1, Nuclear factor erythroid 2-related factor 2 (Mus musculus); assay: Induction of Nrf2-dependent GCLM gene expression in mouse CATH.a cells at 0.1 uM after 6 hrs by RT-PCR analysis; format: cell-based; how it was run: as §1
Mus musculus [11] = assay: Inhibition of motor deficits in MPTP-induced C57Bl/6 mouse parkinson's disease model assessed as total time taken on grid apparatus at 10 mg/kg/day, po for 3 days administered first dose at 24 hrs prior to first injection of 4X 20 mg/kg, ip MPTP challenge by vertical grid test (reference value: 34.8 +/-5.4s); format: functional
[12] = target: T1, Nuclear factor erythroid 2-related factor 2 (Mus musculus); assay: Activation of Nrf2 in mouse CATH.a cells assessed as increase in total Nrf2 protein level at 1 uM after 24 hrs by western blot analysis; format: cell-based; how it was run: as §2
[13] = target: T1, Nuclear factor erythroid 2-related factor 2 (Mus musculus); assay: Induction of Nrf2-dependent NQO1 gene expression in mouse CATH.a cells at 1 uM after 6 hrs by RT-PCR analysis relative to control; format: cell-based; how it was run: as §1
[14] = target: T1, Nuclear factor erythroid 2-related factor 2 (Mus musculus); assay: Induction of Nrf2 nuclear translocation in mouse CATH.a cells at 1 uM after 3 hrs by western blot analysis; format: cell-based; how it was run: as §4
[15] = target: T1, Nuclear factor erythroid 2-related factor 2 (Mus musculus); assay: Induction of Nrf2-dependent NQO1 gene expression in mouse CATH.a cells at 0.1 uM after 6 hrs by RT-PCR analysis; format: cell-based; how it was run: as §1
Mus musculus [16] = assay: Neuroprotective activity against MPTP-induced neurodegeneration in C57Bl/6 mouse parkinson's disease model assessed as increase in DAergic neurons in SN at 10 mg/kg/day, po for 3 days administered first dose at 24 hrs prior to first injection of 4X 20 mg/kg, ip MPTP challenge measured 7 days after first MPTP injection by immunohistochemistry; format: functional, organism-based
How it was run: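 Male C57Bl/6 mice (23−25 g, n = 10/group) dosed orally at 10 mg/kg/day for 3 days, vehicle N-methyl-2-pyrrolidone and 20% Tween 80 in saline. MPTP 4 × 20 mg/kg ip 2 h apart, starting 24 h after first oral dose. Perfusion-fixed 7 days after first MPTP; TH immunostaining, nigral cells counted and striatal fibers densitometered on five sections each, 80 μm apart. Expressed as % vehicle control ± SEM.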

[17] = target: T1, Nuclear factor erythroid 2-related factor 2 (Mus musculus); assay: Induction of Nrf2-dependent HO1 protein level in mouse BV-2 cells at 20 uM after 24 hrs by sandwich ELISA relative to control; format: cell-based; how it was run: as §3

SMILES: COc1ccccc1S(=O)(=O)/C=C/c1ccccc1Cl
- fold change (FC) [1]: 3
- Activity [2]: Dose-dependent effect
- Activity (Mus musculus [3]): Active
- Activity [4]: Non-toxic
- Activity [5]: 382%
- Activity (Mus musculus [6]): Active
- Activity [7]: Dose-dependent effect
- Activity [8]: inactive
- fold change (FC) [9]: 1.41
- Activity [10]: inactive
- Time (Mus musculus [11]): 10.3 s
- Activity [12]: Active
- fold change (FC) [13]: 1.95
- Activity [14]: Active
- Activity [15]: inactive
- Activity (Mus musculus [16]): Active
- fold change (FC) [17]: 3.8
